# MBD2 inh: inhibitors of MBD2 binding to methylated DNA, primary screen, biochemical, TR-FRET, DNA-binding domain, human. Methyl-CpG-binding domain protein 2 (Homo sapiens), Q9UBB5. MBD2 binding to methylated oligonucleotide. inhibition, % at 4.4 µM. hit rate 0.31% among 370,000. AID 686964, 2013; in the data active means inhibition above about 13%
# NSD2 HMT inh: NSD2 histone methyltransferase inhibitors, primary screen, biochemical, AlphaScreen, single concentration, set 2 | Histone-lysine N-methyltransferase NSD2 (Homo sapiens), O96028 | NSD2 peptide methylation, 120 min | inhibition, % at 12.5 µM | hit rate 0.54% among 310,000 | AID 743445, 2014; in the data active means inhibition above about 50%
# TDP2 inh: human TDP2 enzyme inhibitors, primary screen, biochemical, epi absorbance, recombinant enzyme. T5PNP hydrolysis, p-nitrophenol absorbance 415 nm. inhibition, % at 12.8 µM. hit rate 0.34% among 370,000. AID 720702, 2013;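 active means inhibition above the mean of all tested compounds plus 3 SD, set per campaign, cut at about 25% in these data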;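 further: 0% = DMSO with enzyme and 100% = buffer with substrate but no TDP2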
#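 Test system: human TDP2 enzyme; Input: 120 nM TDP2 per well; Buffer or medium: Mg2+-containing Tris-HCl buffer, pH 7.5; Reagent: 5 mM T5PNP; Dosing: 12.8 µM single point, 1% DMSO; Incubation: reaction 2 h, 37 °C; Detection: p-Nitrophenol epi absorbance; Read-out: % inhibition relative to enzyme-containing and enzyme-free wells; Replicates: single well per compound.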
# UHRF1 MBD2 ctr: UHRF1 methylated DNA binding inhibitors, primary screen, counter-screen for MBD2 inhibitor project, biochemical, TR-FRET, human UHRF1, single concentration. hit rate 0.75% among 370,000. inhibition, % at 4.4 µM. UHRF1 binding to methylated oligo. E3 ubiquitin-protein ligase UHRF1 (Homo sapiens), Q96T88. AID 687016, 2013; in the data active means inhibition above about 21%;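 further: UHRF1 SRA domain binding a hemimethylated CpG hairpin DNA probe; 0% = median of test compound wells and 100% = reference inhibitor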
# Target sequence (Q96T88 whole entry, looked up, the tested form may be a part): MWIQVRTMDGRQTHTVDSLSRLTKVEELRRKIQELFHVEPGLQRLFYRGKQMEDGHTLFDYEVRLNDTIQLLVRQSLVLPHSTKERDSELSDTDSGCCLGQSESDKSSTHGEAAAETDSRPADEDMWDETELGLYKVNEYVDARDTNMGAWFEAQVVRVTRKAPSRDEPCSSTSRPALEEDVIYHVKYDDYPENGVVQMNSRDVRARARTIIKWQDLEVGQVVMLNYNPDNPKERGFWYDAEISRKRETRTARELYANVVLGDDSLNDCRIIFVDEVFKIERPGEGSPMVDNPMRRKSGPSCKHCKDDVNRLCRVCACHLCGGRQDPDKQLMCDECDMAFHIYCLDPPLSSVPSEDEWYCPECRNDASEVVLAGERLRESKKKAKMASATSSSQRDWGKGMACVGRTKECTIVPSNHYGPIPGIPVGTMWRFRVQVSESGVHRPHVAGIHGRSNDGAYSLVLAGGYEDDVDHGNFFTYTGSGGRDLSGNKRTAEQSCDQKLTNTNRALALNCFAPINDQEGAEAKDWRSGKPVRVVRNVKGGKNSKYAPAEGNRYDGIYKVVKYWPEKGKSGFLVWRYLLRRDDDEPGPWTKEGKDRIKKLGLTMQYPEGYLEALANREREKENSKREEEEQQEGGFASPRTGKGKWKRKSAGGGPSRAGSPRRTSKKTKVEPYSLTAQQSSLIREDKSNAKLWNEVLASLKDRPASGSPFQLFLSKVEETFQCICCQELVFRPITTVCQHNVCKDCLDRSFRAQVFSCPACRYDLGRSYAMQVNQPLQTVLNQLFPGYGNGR
# LEDGF integ inh: blockers of LEDGF/p75-dependent integrase strand transfer – biochemical, TR-FRET, high throughput, primary screen; TR-FRET IN-LEDGF/p75 DNA integration, Eu/Cy5; inhibition, % at 3.7 µM; hit rate 0.64% among 370,000;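 active means inhibition above the screen-wide mean plus 3 SD, cut at about 13% in these data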;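 further: signal is the Cy5 over europium emission ratio at 671 and 618 nm; 0% = plate median of compound wells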
# Casp6 inh: human caspase-6 inhibitors, primary screen, biochemical, VEID-R110 fluorescence, single point, set 2; P55212; purified caspase-6, Z-VEID-R110 cleavage fluorescence; inhibition, % at 12.5 µM; hit rate 0.53% among 350,000;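 active means mean inhibition across replicates at least about 35%, with every replicate also reaching that limit, limit read from the data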;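 further: 0% = median of neutral control wells and 100% = no fluorescence left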
# TDP2 confirm: human TDP2 enzyme inhibitors, retest, confirmation, biochemical, epi absorbance, recombinant enzyme. shares compounds with TDP2 inh. hit rate 22% among 1,100. inhibition, % at 12.8 µM. AID 743263, 2014. absorbance read-out; in the data active means inhibition above about 25%;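 further: 0% = vehicle with enzyme and 100% = no enzyme buffer only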
# * = called active by the depositor; . = no result given. The list is not random: actives were taken first. Their share in the collection is about 1.9%.
SMILES,MBD2 inh,NSD2 HMT inh,TDP2 inh,UHRF1 MBD2 ctr,LEDGF integ inh,Casp6 inh,TDP2 confirm
C[C@H]1CN([C@@H](C)CO)C(=O)Cc2cc(NC(=O)C3CCCCC3)ccc2O[C@H]1CN(C)C(=O)NC1CCCCC1,.,.,.,.,.,-0.9,.
Cc1cccc(NC(=O)C(Cc2ccccc2)c2nn[nH]n2)c1C (configuration not stated),2.9,2.2,27.9*,1.6,-0.3,0.1,2.0
Cc1cccc(N2CCN(C(=O)c3ccc4nc[nH]c4c3)CC2)c1C,4.5,-4.1,-5.2,-1.2,-1.9,3.6,.
O=C(c1cccnc1)N1CCN(Cc2ccc3ccccc3c2)CC1,2.1,-0.4,30.6*,-3.9,-2.9,-0.6,-0.3
O=C(CNc1cccc2ccccc12)N/N=C/C(Br)=C/c1ccccc1,-3.8,-1.8,37.6*,0.2,12.3,.,-1.0
COc1ccc(C2=NN(C(=O)CCC(=O)O)C(c3ccc(OC)c(OC)c3)C2)cc1 (configuration not stated),3.0,-1.4,25.2*,-0.5,2.8,2.4,7.7
CN(C)c1ccc(C(=O)c2ccc(O)cc2O)cc1,-2.2,5.0,-1.9,0.4,-3.3,.,.
C/C(=N\NC(=O)c1nnn(-c2nonc2N)c1C)c1ccc(OCc2ccccc2)cc1,0.6,5.9,-10.6,-1.8,-1.2,0.1,.
CCOC(=O)C1=C(COc2ccccc2)NC(=O)NC1c1ccc(Cl)cc1 (configuration not stated),4.5,.,-1.8,2.7,2.1,-1.4,.
C[C@@H]1CCCCO[C@@H](CN(C)CC2CC2)[C@H](C)CN([C@@H](C)CO)C(=O)c2cc(NC(=O)NC3CCCCC3)ccc2O1,.,.,.,.,.,1.5,.
COc1ccc2nc(/N=C/c3c(C)[nH]n(-c4ccc(C)cc4)c3=O)sc2c1,-1.9,8.1,30.7*,-10.2,0.7,0.3,13.6
O=[N+]([O-])c1ccc(NCCCc2ccccc2)cc1,-0.9,-0.8,-5.3,-0.3,1.1,-0.4,.
N#Cc1c(N)n(CCNC(=O)c2ccc(Cl)cc2)c2nc3ccccc3nc12,-6.0,-1.3,0.5,-6.0,2.0,.,.
COc1ccccc1/C=C/C(=O)OCC(=O)Nc1ccc(Cl)cn1,-1.7,-3.3,29.1*,-3.6,3.7,-3.6,-1.4
Cc1ccc(S(=O)(=O)NCc2cccnc2)cc1C,1.6,-2.1,24.2,0.4,-2.3,-0.9,.
COc1ccc(CNc2nc3nc(-c4ccccc4)cc(=O)n3[nH]2)cc1OC,6.0,2.0,32.6*,2.7,-2.3,.,6.7
COc1ccc(-c2nnc(SCC(=O)N(C)C3CCS(=O)(=O)C3)n2CC(C)C)cc1 (configuration not stated),-0.7,-1.1,-7.3,-1.4,-2.7,1.1,.
Cc1nc(NC(=O)COc2ccccc2)sc1C(=O)Nc1cccc(Cl)c1,-5.0,-2.0,27.2*,-2.2,3.9,.,-16.9
CCOC(=O)C1CCN(c2cc3c(cc2NC(=O)c2ccccc2Br)n(C)c(=O)n3C)CC1,4.6,6.7,25.8*,-1.0,1.5,0.0,-0.5
C[C@@H]1CN([C@@H](C)CO)C(=O)c2cccc(NC(=O)c3nc4ccccc4s3)c2O[C@H]1CN(C)Cc1ccncc1,.,.,.,.,.,4.2,.
COc1ccc(NC(=O)CSc2nnc(-c3cc(C)[nH]n3)n2N)cc1OC,2.1,-0.9,29.6*,-0.9,-2.8,0.9,-6.6
Oc1ccc(CN2CCCCC2)c2cccnc12,-2.8,1.0,0.0,-0.1,-10.3,-19.6,.
CCNC(=S)NS(=O)(=O)c1ccc(Cl)cc1,1.6,-2.5,36.6*,5.3,1.4,.,2.6
CCOc1cc(NC(=S)NCC2CCCO2)c(OCC)cc1NC(=O)c1ccc(OC)cc1 (configuration not stated),-0.9,-1.7,0.1,0.0,-4.1,.,.
O=C(CC(=O)OCc1ccccc1)OCc1ccccc1,0.9,.,-3.5,-1.7,7.4,-0.7,.
SMILES,MBD2 inh,NSD2 HMT inh,TDP2 inh,UHRF1 MBD2 ctr,LEDGF integ inh,Casp6 inh,TDP2 confirm
O=C(O)c1cc(C(=O)O)cc(N2C(=O)c3ccccc3C2=O)c1,3.5,0.7,3.5,-0.9,3.6,21.4,.
Cc1nc2c(n1O)CCC/C2=N\O,-5.2,2.8,1.9,1.0,-0.8,.,.
CCC(NC(=O)Nc1ccc(O)cc1)(C(F)(F)F)C(F)(F)F,-10.9,0.2,26.8*,8.7,15.1*,.,5.2
COc1ccc(CN(C)C[C@@H]2Oc3ccc(NC(=O)CCN4CCOCC4)cc3C(=O)N([C@H](C)CO)C[C@@H]2C)cc1,.,.,.,.,.,-7.0,.
O=[N+]([O-])c1ccc(Oc2ccc(-c3nnco3)cc2)c(Cl)c1,-1.4,1.5,46.5*,-0.1,3.8,0.1,4.0
O=C(CCn1c(=O)oc2ccc(Cl)cc21)N1CCN(c2ccccc2)CC1,-3.2,1.3,24.9*,-1.4,-1.1,3.2,-0.6
Cc1cc(=O)oc(C)c1C(=O)NNC(=O)C1(C)CC1Br (configuration not stated),-7.0,-1.3,-5.1,0.2,3.8,-0.7,.
CCN1CCN(CC(=O)Nc2cc3c(cc2C(C)=O)OCO3)CC1,0.6,10.3,26.1*,3.4,2.6,-0.3,11.8
C[C@@H]1CCCCO[C@H](CN(C)S(=O)(=O)c2cn(C)cn2)[C@H](C)CN([C@@H](C)CO)C(=O)c2cc(NS(=O)(=O)c3ccc(Cl)cc3)ccc2O1,.,.,.,.,.,1.0,.
CCOC(=O)c1cc2c(ccn2C)n1Cc1ccccc1C,3.2,27.9,26.0*,1.1,4.2,2.7,-14.8
CC(CN1CCN(Cc2ccccc2)CC1)c1ccccc1 (configuration not stated),1.7,7.0,25.6*,-1.2,-0.2,-4.5,10.0
O=C(CCN1CCCCC1)N[C@H]1C=C[C@H](CC(=O)N2CCC(Cc3ccccc3)CC2)O[C@H]1CO,.,.,.,.,.,1.6,.
Cc1ccc(C2C(C#N)=C(N)Oc3n[nH]c(-c4cccs4)c32)s1 (configuration not stated),-4.3,9.2,34.3*,-8.4,5.9,.,0.4
O=C(Nc1ccc(F)cc1)Nc1ccc2c(c1)[C@H]1C[C@H](CC(=O)N3CCOCC3)O[C@@H](CO)[C@H]1O2,.,.,.,.,.,2.6,.
COc1cccc(N2CC(NS(=O)(=O)c3cccnc3)CC2=O)c1 (configuration not stated),-4.3,0.4,28.7*,-0.5,-0.7,-4.9,-4.7
O=[N+]([O-])c1ccc(CN2CCN(c3ccccc3Cl)CC2)o1,-3.4,6.0,27.2*,0.7,6.3,3.4,17.9

# Screens from PubChem BioAssay.
